Data published in ChEMBL document CHEMBL3120102, “Structure-based design, synthesis and biological evaluation of novel anthra[1,2-d]imidazole-6,11-dione homologues as potential antitumor agents” (2013).

Columns and labels:
Assay type in all cases: functional
T47D = assay: Cytotoxicity against human T47D cells assessed as growth inhibition after 48 hrs by SRB assay
Method in brief: (§1)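 NCI 60-cell-line screen, two stages. Five-dose testing at […]. Cellular protein measured by sulforhodamine B colorimetry after 48 h drug exposure. A time-zero control and drug-free plates are used to derive GI50, TGI and LC50 from dose-response curves plotted as log10 concentration per cell line.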

CAKI-1 [1] = assay: Cytotoxicity against human CAKI-1 cells assessed as growth inhibition after 48 hrs by SRB assay
Method in brief: (§2)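 NCI 60-cell-line five-dose screen at […]. Drug exposure was 48 h, followed by sulforhodamine B protein staining. GI50, TGI and LC50 were calculated against a time-zero control and untreated plates, with dose–response curves plotted from log10 concentration.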

[2] = (§3) Cytotoxicity against human OVCAR4 cells assessed as growth inhibition after 48 hrs by SRB assay; conditions: OVCAR-4, 48 h
Method in brief: (§4)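 NCI 60-cell-line screen, five-dose stage: each cell line exposed for 48 h to five concentrations spanning five log steps; cellular protein measured by sulforhodamine B colorimetry. A time-zero cell control and plates without drug are used to derive GI50, TGI and LC50 from log-concentration dose-response curves.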

OVCAR-4 = assay: as §3; method in brief: as §4
IGROV-1 = assay: Cytotoxicity against human IGROV1 cells assessed as growth inhibition after 48 hrs by SRB assay; conditions: for GI50 / LC50 / TGI: IGROV-1, 48 h; method in brief: as §2
SNB-75 = assay: Cytotoxicity against human SNB75 cells assessed as growth inhibition after 48 hrs by SRB assay; conditions: for GI50 / LC50 / TGI: SNB-75, 48 h; method in brief: as §1
SNB-19 = assay: Cytotoxicity against human SNB19 cells assessed as growth inhibition after 48 hrs by SRB assay; conditions: for GI50 / LC50 / TGI: SNB-19, 48 h; method in brief: as §1
SF-539 = assay: Cytotoxicity against human SF539 cells assessed as growth inhibition after 48 hrs by SRB assay; conditions: for GI50 / TGI / CC50: SF-539, 48 h; for CC50: read-out: LC50 (the source's name); method in brief: as §4
KM12 = assay: Cytotoxicity against human KM12 cells assessed as growth inhibition after 48 hrs by SRB assay; conditions: for GI50 / TGI / CC50: KM12, 48 h; for CC50: read-out: LC50 (the source's name); method in brief: as §2
HOP-92 = assay: Cytotoxicity against human HOP92 cells assessed as growth inhibition after 48 hrs by SRB assay; conditions: for GI50 / TGI / CC50: HOP-92, 48 h; for CC50: read-out: LC50 (the source's name); method in brief: as §2
HOP-62 = assay: Cytotoxicity against human HOP62 cells assessed as growth inhibition after 48 hrs by SRB assay; conditions: for GI50 / LC50 (concentration killing 50% of cells relative to time zero) / TGI: HOP-62, 48 h; method in brief: as §2
RPMI-8226 = assay: Cytotoxicity against human RPMI8226 cells assessed as growth inhibition after 48 hrs by SRB assay; conditions: for GI50 / LC50 (concentration causing 50% net cell kill) / TGI: RPMI-8226, 48 h; method in brief: as §4
MOLT-4 = assay: Cytotoxicity against human MOLT4 cells assessed as growth inhibition after 48 hrs by SRB assay; conditions: for GI50 / LC50 (50% lethal concentration) / TGI: MOLT-4, 48 h; method in brief: as §4
CAKI-1 [3] = assay: Cytotoxicity against human CAKI-1 cells assessed as cell growth at 10 uM after 48 hrs by SRB assay; conditions: CAKI-1, 48 h, read-out: Activity

Compound: CCCSc1nc2ccc3c(c2[nH]1)C(=O)c1ccccc1C3=O
- GI50 (T47D): 2.66 µM
- LC50 (T47D): > 100 µM
- TGI (T47D): > 100 µM
- growth inhibition (GI) (T47D): Dose-dependent effect
- growth inhibition (GI) (CAKI-1 [1]): Dose-dependent effect
- GI50 (CAKI-1 [1]; CAKI-1, 48 h): 3.07 µM
- LC50 (CAKI-1 [1]; CAKI-1, 48 h): > 100 µM
- TGI (CAKI-1 [1]; CAKI-1, 48 h): > 100 µM
- GI50 [2]: 5.05 µM
- LC50 (concentration killing 50% of cells) [2]: > 100 µM
- TGI [2]: > 100 µM
- growth inhibition (GI) (OVCAR-4): Dose-dependent effect
- growth inhibition (GI) (IGROV-1): Dose-dependent effect
- GI50 (IGROV-1): 4.03 µM
- LC50 (IGROV-1): > 100 µM
- TGI (IGROV-1): > 100 µM
- growth inhibition (GI) (SNB-75): Dose-dependent effect
- GI50 (SNB-75): 2.64 µM
- LC50 (SNB-75): 98.1 µM
- TGI (SNB-75): 6.43 µM
- growth inhibition (GI) (SNB-19): Dose-dependent effect
- GI50 (SNB-19): 9.35 µM
- LC50 (SNB-19): > 100 µM
- TGI (SNB-19): > 100 µM
- growth inhibition (GI) (SF-539): Dose-dependent effect
- GI50 (SF-539): 3.07 µM
- TGI (SF-539): 32 µM
- CC50 (SF-539): > 100 µM
- growth inhibition (GI) (KM12): Dose-dependent effect
- GI50 (KM12): > 100 µM
- TGI (KM12): > 100 µM
- CC50 (KM12): > 100 µM
- growth inhibition (GI) (HOP-92): Dose-dependent effect
- GI50 (HOP-92): 15 µM
- TGI (HOP-92): > 100 µM
- CC50 (HOP-92): > 100 µM
- growth inhibition (GI) (HOP-62): Dose-dependent effect
- GI50 (HOP-62): 1.94 µM
- LC50 (concentration killing 50% of cells relative to time zero) (HOP-62): 9.36 µM
- TGI (HOP-62): 4.27 µM
- growth inhibition (GI) (RPMI-8226): Dose-dependent effect
- GI50 (RPMI-8226): > 100 µM
- LC50 (concentration causing 50% net cell kill) (RPMI-8226): > 100 µM
- TGI (RPMI-8226): > 100 µM
- growth inhibition (GI) (MOLT-4): Dose-dependent effect
- GI50 (MOLT-4): > 100 µM
- LC50 (50% lethal concentration) (MOLT-4): > 100 µM
- TGI (MOLT-4): > 100 µM
- growth at 10 µM (CAKI-1 [3]): 45.5%

Compound: CCSc1nc2ccc3c(c2[nH]1)C(=O)c1ccccc1C3=O
- GI50 (T47D): 4.21 µM
- LC50 (T47D): > 100 µM
- TGI (T47D): > 100 µM
- growth inhibition (GI) (T47D): Dose-dependent effect
- GI50 [2]: 3.17 µM
- LC50 (concentration killing 50% of cells) [2]: > 100 µM
- TGI [2]: > 100 µM
- growth inhibition (GI) (OVCAR-4): Dose-dependent effect
- growth inhibition (GI) (IGROV-1): Dose-dependent effect
- GI50 (IGROV-1): 2.38 µM
- LC50 (IGROV-1): > 100 µM
- TGI (IGROV-1): > 100 µM
- growth inhibition (GI) (SNB-75): Dose-dependent effect
- GI50 (SNB-75): 10.1 µM
- LC50 (SNB-75): > 100 µM
- TGI (SNB-75): 84.9 µM
- growth inhibition (GI) (SNB-19): Dose-dependent effect
- GI50 (SNB-19): > 100 µM
- LC50 (SNB-19): > 100 µM
- TGI (SNB-19): > 100 µM
- growth inhibition (GI) (SF-539): Dose-dependent effect
- GI50 (SF-539): 22.9 µM
- TGI (SF-539): > 100 µM
- CC50 (SF-539): > 100 µM
- growth inhibition (GI) (KM12): Dose-dependent effect
- GI50 (KM12): 8.43 µM
- TGI (KM12): > 100 µM
- CC50 (KM12): > 100 µM
- growth inhibition (GI) (HOP-92): Dose-dependent effect
- GI50 (HOP-92): 90.6 µM
- TGI (HOP-92): > 100 µM
- CC50 (HOP-92): > 100 µM
- growth inhibition (GI) (HOP-62): Dose-dependent effect
- GI50 (HOP-62): 25.9 µM
- LC50 (concentration killing 50% of cells relative to time zero) (HOP-62): > 100 µM
- TGI (HOP-62): > 100 µM
- growth inhibition (GI) (RPMI-8226): Dose-dependent effect
- GI50 (RPMI-8226): 2.83 µM
- LC50 (concentration causing 50% net cell kill) (RPMI-8226): > 100 µM
- TGI (RPMI-8226): > 100 µM
- growth inhibition (GI) (MOLT-4): Dose-dependent effect
- GI50 (MOLT-4): 4.05 µM
- LC50 (50% lethal concentration) (MOLT-4): > 100 µM
- TGI (MOLT-4): > 100 µM
- growth at 10 µM (CAKI-1 [3]): -8.01%
